{"source": "ChEMBL document CHEMBL1944548", "about": "“Discovery of kinase spectrum selective macrocycle (16E)-14-methyl-20-oxa-5,7,14,26-tetraazatetracyclo[19.3.1.1(2,6).1(8,12)]heptacosa-1(25),2(26),3,5,8(27),9,11,16,21,23-decaene (SB1317/TG02), a potent inhibitor of cyclin dependent kinases (CDKs), Janus kinase 2 (JAK2), and fms-like tyrosine …” (J Med Chem, 2012)", "key": {"Ramos [1]": {"tested_on": "Ramos", "test": "Antitumor activity against human Ramos cells xenografted in BALB/c nude mouse assessed as tumor growth inhibition at 75 mg/kg, po qd on a 2 days on and 5 days off schedule for 15 days", "assay_type": "functional", "conditions": "read-out: GI"}, "Ramos [2]": {"tested_on": "Ramos", "test": "Antitumor activity against human Ramos cells xenografted in BALB/c nude mouse assessed as tumor growth inhibition at 15 mg/kg, ip qd on a 5 days on 5 days off schedule for 15 days", "assay_type": "functional", "conditions": "route intraperitoneal, read-out: GI"}, "Ramos [3]": {"tested_on": "Ramos", "test": "Antitumor activity against human Ramos cells xenografted in po/ip dosed BALB/c nude mouse assessed as tumor growth inhibition", "assay_type": "functional, organism-based", "method_in_brief": "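Female BALB/c nude mice implanted sc in right flank with 7 × 10^6 Ramos cells; dosing began 12 days after inoculation at about 200 mm3, n = 8–10/group. Arms: 75 mg/kg po q.d. 2 days on/5 off in MC/Tween, or 15 mg/kg ip q.d.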"}, "[4]": {"test": "Tmax in BALB/c mouse at 75 mg/kg, po by LC-MS/MS analysis", "assay_type": "ADME, organism-based", "set-up": "dose 75 mg/kg, route oral", "conditions": "in vivo", "method_in_brief": "(§1)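 Male BALB/c mice (~10−12 weeks, 17−22 g) gavaged with 75 mg/kg as a suspension in 0.5% methylcellulose/0.1% Tween 80. Serial blood by cardiac puncture over 0−24 h into K3EDTA, plasma stored at −70 °C, LC−MS/MS; parameters by noncompartmental analysis.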"}, "[5]": {"test": "Oral bioavailability in BALB/c mouse at 75 mg/kg by LC-MS/MS analysis", "assay_type": "ADME, organism-based", "conditions": "in vivo", "method_in_brief": "as §1"}, "[6]": {"test": "AUC (0 to infinity) in BALB/c mouse at 75 mg/kg, po by LC-MS/MS analysis", "assay_type": "ADME, organism-based", "set-up": "time infinity, dose 75 mg/kg, route oral", "conditions": "plasma", "method_in_brief": "as §1"}, "[7]": {"test": "Terminal half life in BALB/c mouse at 75 mg/kg, po by LC-MS/MS analysis", "assay_type": "ADME, organism-based", "set-up": "dose 75 mg/kg, route oral", "conditions": "in vivo, read-out: beta t1/2 (converted)", "method_in_brief": "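Male BALB/c mice, ~10−12 weeks, 17−22 g. Given 75 mg/kg by oral gavage as a suspension in 0.5% methylcellulose/0.1% Tween 80. Serial blood taken by cardiac puncture over 0−24 h into K3EDTA; plasma stored at −70 °C. Analysis by LC−MS/MS, parameters by noncompartmental methods.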"}, "[8]": {"test": "AUC (0 to infinity) in BALB/c mouse at 5 mg/kg, iv by LC-MS/MS analysis", "assay_type": "ADME, organism-based", "set-up": "time infinity, dose 5 mg/kg, route intravenous", "conditions": "plasma"}, "[9]": {"test": "Terminal half life in BALB/c mouse at 5 mg/kg, iv by LC-MS/MS analysis", "assay_type": "ADME, organism-based", "set-up": "dose 5 mg/kg, route intravenous", "conditions": "in vivo, read-out: beta t1/2 (converted)"}, "[10]": {"test": "Volume of distribution at steady state in BALB/c mouse at 5 mg/kg, iv by LC-MS/MS analysis", "assay_type": "ADME, organism-based", "set-up": "dose 5 mg/kg, route intravenous", "conditions": "in vivo, read-out: Vdss"}, "[11]": {"test": "Clearance in BALB/c mouse at 5 mg/kg, iv by LC-MS/MS analysis", "assay_type": "ADME, organism-based", "set-up": "dose 5 mg/kg, route intravenous", "conditions": "in vivo"}, "[12]": {"test": "Plasma protein binding in dog at 1000 ng/ml after 4 hrs by equilibrium dialysis method", "assay_type": "ADME, cell-free, Canis lupus familiaris", "conditions": "read-out: PPB", "method_in_brief": "(§2)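 Equilibrium dialysis of plasma (mouse, dog, human) spiked to 1000 ng/mL against PBS, 4 h at 37 °C. Buffer side extracted in triplicate with MTBE, dried, reconstituted in methanol/water 60:40, measured by LC−MS/MS.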"}, "[13]": {"test": "Plasma protein binding in human at 1000 ng/ml after 4 hrs by equilibrium dialysis method", "assay_type": "ADME, cell-free", "conditions": "read-out: PPB", "method_in_brief": "as §2"}, "Cytochrome P450 2C19": {"target": "Cytochrome P450 2C19 (Homo sapiens, UniProt P33261)", "sequence (P33261 whole entry)": "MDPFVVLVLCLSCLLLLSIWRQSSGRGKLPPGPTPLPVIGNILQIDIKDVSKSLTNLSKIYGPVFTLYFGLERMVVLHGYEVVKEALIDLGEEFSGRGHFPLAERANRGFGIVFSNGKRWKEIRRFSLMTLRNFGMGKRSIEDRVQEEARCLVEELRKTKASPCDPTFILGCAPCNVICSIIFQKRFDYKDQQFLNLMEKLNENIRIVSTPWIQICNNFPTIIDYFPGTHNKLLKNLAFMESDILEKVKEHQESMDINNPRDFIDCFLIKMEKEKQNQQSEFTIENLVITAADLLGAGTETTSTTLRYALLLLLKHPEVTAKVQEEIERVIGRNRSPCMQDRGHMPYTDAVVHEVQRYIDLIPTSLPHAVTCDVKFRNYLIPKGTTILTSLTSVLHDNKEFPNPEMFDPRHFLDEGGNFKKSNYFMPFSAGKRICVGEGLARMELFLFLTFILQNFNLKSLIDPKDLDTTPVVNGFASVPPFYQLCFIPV", "test": "Inhibition of CYP2C19 in human liver microsomes using mephenytoin as substrate after 60 mins by LC-MS/MS analysis", "assay_type": "ADME, Microsome", "method_in_brief": "(§3)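 Human liver microsomes (0.5 mg/mL for CYP2C19, 1 mg/mL for CYP2C9), NADPH 1 mM, test at 0.05−25 μM (DMSO 0.35% final), 37 °C; probes mephenytoin 25 μM (CYP2C19) and tolbutamide 120 μM (CYP2C9), 60 min each. IC50 from decrease in metabolite formation vs vehicle.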"}, "Cytochrome P450 2C9": {"target": "Cytochrome P450 2C9 (Homo sapiens, UniProt P11712)", "sequence (P11712 whole entry)": "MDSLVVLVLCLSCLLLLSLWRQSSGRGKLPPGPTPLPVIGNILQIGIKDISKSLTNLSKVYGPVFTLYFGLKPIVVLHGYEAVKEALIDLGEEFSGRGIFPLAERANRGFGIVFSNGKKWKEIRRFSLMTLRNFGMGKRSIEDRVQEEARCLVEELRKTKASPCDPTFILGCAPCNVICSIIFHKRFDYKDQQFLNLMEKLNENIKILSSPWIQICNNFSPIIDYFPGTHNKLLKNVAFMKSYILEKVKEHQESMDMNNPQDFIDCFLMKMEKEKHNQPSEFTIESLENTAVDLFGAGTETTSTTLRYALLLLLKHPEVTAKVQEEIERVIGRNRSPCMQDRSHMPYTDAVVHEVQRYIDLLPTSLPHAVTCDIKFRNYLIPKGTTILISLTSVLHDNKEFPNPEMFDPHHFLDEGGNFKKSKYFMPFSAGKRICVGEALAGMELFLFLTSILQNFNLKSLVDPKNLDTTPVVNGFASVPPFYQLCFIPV", "test": "Inhibition of CYP2C9 in human liver microsomes using Tolbutamide as substrate after 60 mins by LC-MS/MS analysis", "assay_type": "ADME, Microsome", "method_in_brief": "as §3"}, "Cytochrome P450 3A4": {"target": "Cytochrome P450 3A4 (Homo sapiens, UniProt P08684)", "sequence (P08684 whole entry)": "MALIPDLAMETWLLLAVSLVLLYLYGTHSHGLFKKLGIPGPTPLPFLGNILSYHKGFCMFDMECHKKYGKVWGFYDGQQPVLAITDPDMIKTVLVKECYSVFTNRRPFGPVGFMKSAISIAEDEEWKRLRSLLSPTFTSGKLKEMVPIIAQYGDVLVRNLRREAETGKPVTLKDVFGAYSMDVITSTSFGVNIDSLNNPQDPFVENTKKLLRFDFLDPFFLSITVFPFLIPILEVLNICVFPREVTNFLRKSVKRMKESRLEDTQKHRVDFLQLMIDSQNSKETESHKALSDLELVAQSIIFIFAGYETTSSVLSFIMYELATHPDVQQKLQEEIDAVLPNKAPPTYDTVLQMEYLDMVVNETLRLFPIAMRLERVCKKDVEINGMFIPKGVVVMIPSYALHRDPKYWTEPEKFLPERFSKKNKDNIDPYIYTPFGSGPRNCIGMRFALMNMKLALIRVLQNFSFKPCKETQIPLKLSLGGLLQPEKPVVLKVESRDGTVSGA", "test": "Inhibition of CYP3A4 in human liver microsomes using midazolam as substrate after 5 mins by LC-MS/MS analysis", "assay_type": "ADME, Microsome"}, "[14]": {"test": "Half life in dog liver microsomes at 5 uM by LC-MS/MS analysis", "assay_type": "ADME, Canis lupus familiaris, Microsome", "method_in_brief": "(§4)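 5 μM with mouse, rat, dog or human liver microsomes (~0.87 mg/mL), 50 mM potassium phosphate pH 7.4, NADPH regeneration system, 37 °C.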"}, "[15]": {"test": "Half life in rat liver microsomes at 5 uM by LC-MS/MS analysis", "assay_type": "ADME, Microsome", "method_in_brief": "as §4"}, "[16]": {"test": "Apparent permeability of the compound from apical to basolateral side in human Caco2 cells at 5 uM after 21 to 28 days by LC/MS analysis", "assay_type": "ADME, cell-based", "conditions": "Caco-2", "method_in_brief": "(§5)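 5 μM in HBSS (DMSO <1%) dosed apical or basolateral on 21−28-day confluent Caco-2 monolayers, both sides pH 7.4. Sampled at 2 h, quantified by LC/MS with four-point calibration. Monolayer integrity checked by pre-experiment TEER (450−650 Ωcm2) and Lucifer yellow; efflux ratio = Papp B→A / Papp A→B.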"}, "[17]": {"test": "Apparent permeability of the compound from basolateral to apical side in human Caco2 cells at 5 uM after 21 to 28 days by LC/MS analysis", "assay_type": "ADME, cell-based", "conditions": "Caco-2", "method_in_brief": "as §5"}, "[18]": {"target": "Cyclin-dependent kinase 2 (Homo sapiens) (UniProt P24941)", "test": "Inhibition of CDK2 in human HCT116 cells assessed as Rb phosphorylation at 40 nM after 24 hrs by Western blot analysis", "assay_type": "cell-based", "conditions": "HCT-116", "method_in_brief": "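HCT-116 cells (2 × 10^5 in McCoy's medium with 2 mM L-glutamine and 10% FBS) seeded 16−24 h before dosing. Each dish exposed to one compound concentration or DMSO for 24 h. Lysis in modified RIPA buffer; protein by Bradford. 30 μg lysate run on 10% SDS−PAGE, blotted to PVDF, probed for phospho-Rb and β-actin. ECL detection.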"}, "DU-145": {"tested_on": "DU-145", "test": "Antiproliferative activity against human DU145 cells after 48 hrs", "assay_type": "functional, cell-based", "conditions": "DU-145, 48 h"}, "COLO 205": {"tested_on": "COLO 205", "test": "Antiproliferative activity against human COLO205 cells after 48 hrs", "assay_type": "functional, cell-based", "conditions": "COLO 205, 48 h"}, "Ramos [19]": {"tested_on": "Ramos", "test": "Antiproliferative activity against human Ramos cells after 48 hrs", "assay_type": "functional, cell-based"}, "HL-60": {"tested_on": "HL-60", "test": "Antiproliferative activity against human HL60 cells after 48 hrs", "assay_type": "functional, cell-based", "conditions": "HL-60, 48 h"}, "[20]": {"test": "Half life in human liver microsomes at 5 uM by LC-MS/MS analysis", "assay_type": "ADME, Microsome", "method_in_brief": "as §4"}, "[21]": {"test": "Solubility of the compound in PBS buffer at 250 uM at pH 7 by UV spectrophotometry", "assay_type": "physicochemical"}, "[22]": {"target": "Tyrosine-protein kinase JAK2 (Homo sapiens, UniProt O60674)", "sequence (O60674 whole entry)": "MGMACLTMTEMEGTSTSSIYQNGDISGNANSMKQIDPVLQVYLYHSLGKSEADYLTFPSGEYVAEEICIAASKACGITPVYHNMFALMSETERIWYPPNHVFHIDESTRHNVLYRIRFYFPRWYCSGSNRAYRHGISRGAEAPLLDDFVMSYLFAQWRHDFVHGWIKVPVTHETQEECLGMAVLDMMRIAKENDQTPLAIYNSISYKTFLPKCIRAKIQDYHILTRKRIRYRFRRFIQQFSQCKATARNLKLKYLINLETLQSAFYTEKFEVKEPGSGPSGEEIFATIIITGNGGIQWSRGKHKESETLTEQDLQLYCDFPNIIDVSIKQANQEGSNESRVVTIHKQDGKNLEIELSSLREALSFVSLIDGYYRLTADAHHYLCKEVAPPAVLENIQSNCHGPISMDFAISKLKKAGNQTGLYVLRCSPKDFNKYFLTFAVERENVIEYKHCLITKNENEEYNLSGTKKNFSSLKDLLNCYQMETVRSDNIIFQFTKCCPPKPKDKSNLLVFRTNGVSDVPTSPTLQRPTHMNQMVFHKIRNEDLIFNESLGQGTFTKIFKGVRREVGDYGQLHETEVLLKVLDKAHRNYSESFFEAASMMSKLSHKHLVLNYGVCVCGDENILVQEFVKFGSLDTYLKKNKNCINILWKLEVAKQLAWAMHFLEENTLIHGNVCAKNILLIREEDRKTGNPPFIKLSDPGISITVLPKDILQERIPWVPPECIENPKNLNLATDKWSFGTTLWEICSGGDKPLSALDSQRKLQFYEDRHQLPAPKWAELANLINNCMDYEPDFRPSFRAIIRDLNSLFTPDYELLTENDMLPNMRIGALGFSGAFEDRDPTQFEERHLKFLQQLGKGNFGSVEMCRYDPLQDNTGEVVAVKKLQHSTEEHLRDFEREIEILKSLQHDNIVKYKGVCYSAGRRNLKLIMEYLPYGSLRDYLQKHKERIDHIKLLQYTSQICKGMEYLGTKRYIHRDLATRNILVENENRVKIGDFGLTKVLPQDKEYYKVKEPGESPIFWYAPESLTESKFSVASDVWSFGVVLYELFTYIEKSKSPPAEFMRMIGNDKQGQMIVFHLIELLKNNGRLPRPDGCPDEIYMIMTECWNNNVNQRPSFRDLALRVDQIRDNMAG", "test": "Inhibition of recombinant JAK2 using poly(Glu,Ala,Tyr) as substrate after 2 hrs by luminescence assay"}}, "note": "Activity calls are given as the source filed them. The rule behind the calls is not given here.", "data": [{"smiles": "CN1C/C=C/CCOc2cccc(c2)-c2ccnc(n2)Nc2cccc(c2)C1", "note": "[ZOTIRACICLIB]", "values": [{"measurement": "inhibition in vivo at 75 mg/kg", "setting": "Ramos [1]", "value": 42, "unit": "%"}, {"measurement": "inhibition in vivo at 15 mg/kg", "setting": "Ramos [2]", "value": 63, "unit": "%"}, {"measurement": "growth inhibition (GI)", "setting": "Ramos [3]", "value": "Dose-dependent effect"}, {"measurement": "Tmax", "setting": "[4]", "value": 30, "unit": "min"}, {"measurement": "bioavailability", "setting": "[5]", "value": 24, "unit": "%"}, {"measurement": "AUC(0-inf)", "setting": "[6]", "value": 2520, "unit": "ng·h/mL"}, {"measurement": "half-life", "setting": "[7]", "value": 366, "unit": "min"}, {"measurement": "AUC(0-inf)", "setting": "[8]", "value": 752, "unit": "ng·h/mL"}, {"measurement": "half-life", "setting": "[9]", "value": 276, "unit": "min"}, {"measurement": "Vd", "setting": "[10]", "value": 23, "unit": "L/kg"}, {"measurement": "clearance", "setting": "[11]", "value": 110, "unit": "mL/min/kg"}, {"measurement": "fraction unbound at 4 h, 1000 ng/ml", "setting": "[12]", "value": 0.001}, {"measurement": "fraction unbound at 4 h, 1000 ng/ml", "setting": "[13]", "value": 0.001}, {"measurement": "IC50", "setting": "Cytochrome P450 2C19", "value": "> 25000", "unit": "nM"}, {"measurement": "IC50", "setting": "Cytochrome P450 2C9", "value": "> 25000", "unit": "nM"}, {"measurement": "IC50", "setting": "Cytochrome P450 3A4", "value": "> 25000", "unit": "nM"}, {"measurement": "half-life at 5 µM", "setting": "[14]", "value": 33, "unit": "min"}, {"measurement": "half-life at 5 µM", "setting": "[15]", "value": 11, "unit": "min"}, {"measurement": "Papp A→B at 5 µM", "setting": "[16]", "value": 28, "unit": "×10⁻⁶ cm/s"}, {"measurement": "Papp B→A at 5 µM", "setting": "[17]", "value": 27.4, "unit": "×10⁻⁶ cm/s"}, {"measurement": "inhibition", "setting": "[18]", "value": "Active"}, {"measurement": "IC50", "setting": "DU-145", "value": 140, "unit": "nM"}, {"measurement": "IC50", "setting": "COLO 205", "value": 72, "unit": "nM"}, {"measurement": "IC50", "setting": "Ramos [19]", "value": 33, "unit": "nM"}, {"measurement": "IC50", "setting": "HL-60", "value": 59, "unit": "nM"}, {"measurement": "half-life at 5 µM", "setting": "[20]", "value": 45, "unit": "min"}, {"measurement": "solubility at 250 µM", "setting": "[21]", "value": 71.8, "unit": "µg/mL"}, {"measurement": "IC50", "setting": "[22]", "value": 73, "unit": "nM"}]}]}
